Sampled rows, rich in hits. Any-hit rate of the full collection: about 4.8%.
UPR XBP1 act = activators of adaptive arm of unfolded protein response (XBP1). CHO-XBP1 luciferase reporter, IRE1-XBP1 UPR activation, luminescence; percent of tunicamycin response, DMSO as zero. activation, % at 20 µM. 330,000 tested, 0.33% active. AID 463104;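 active = versus positive control, 20 µM dose yields 30% or more activation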
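Material: IRE1-XBP1 luciferase reporter CHO line / Quantity: one thousand reporter cells per well / Buffer or medium: F12 with 10% serum / Compound: 20 µM single concentration, DMSO 1% / Times: 6 h treatment, 37 °C / Detection: Steady-Glo luciferase glow luminescence, 10 min after reagent addition / Benchmarks: tunicamycin high, DMSO low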
Beta apoptosis = beta cell apoptosis inhibition; INS-1E cytokine-induced death, ATP luminescence, 48 h; percent of positive-control rescue, neutral wells zero; protection from apoptosis, % (no concentration beside the values); 300,000 tested, 0.8% active; AID 435005;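 active = Every replicate reaches about 75%, or at least half do and their mean reaches it too, limit read from the data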;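 also: higher means more ATP so stronger rescue from cytokine killing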
CSC inhib = blocks cancer stem cells; cancer stem cell-like cells viability, luminescence; 300,000 tested, 1.1% active; inhibition, % at 7.5 µM; AID 2717; in the data active = inhibition above about 75%; tested in HMLE shEcad cells
UPR CHOP act = activators of apoptotic arm of unfolded protein response (CHOP); CHO-CHOP luciferase reporter, UPR activation, luminescence; percent of tunicamycin response over DMSO baseline; activation, % at 10 µM; 330,000 tested, 0.34% active; AID 449763;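 active = at 10 µM dose, activation of 40% or more, normalized to positive control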
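System: CHO-CHOP luciferase reporter cell line | Buffer or medium: F12 medium containing 10% fetal bovine serum | Doses: One dose, 10 µM in 0.5% DMSO | Times: 6 h compound exposure at 37 °C after overnight seeding | Signal: Luciferase luminescence | Read-out: % activation vs tunicamycin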
SKKanGAS inh = inhibitors of SKKanGAS S. pyogenes growth in kanamycin (SK-promoter or general growth effect) | inhibition, % at 7.5 µM | BacTiter-Glo, 6 h | 300,000 tested, 1.3% active | AID 1662;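 active = mean replicate score, as percent of positive control median, at least 50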;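 also: strain carries kanamycin resistance gene driven by streptokinase promoter and grows in 40 µg/ml kanamycin; loss of luminescence reflects streptokinase promoter inhibition or plain growth inhibition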
Mdm2-MdmX inh = inhibitors of human Mdm2/MdmX interaction. O15151+Q00987. SaOS-2 split-luciferase Mdm2/MdmX complementation, luminescence. inhibition, % at 8 µM. 330,000 tested, 3% active. AID 485346;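 active = inhibition of at least 50% at 8 µM in the primary screen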
Target sequence (O15151 whole entry, looked up): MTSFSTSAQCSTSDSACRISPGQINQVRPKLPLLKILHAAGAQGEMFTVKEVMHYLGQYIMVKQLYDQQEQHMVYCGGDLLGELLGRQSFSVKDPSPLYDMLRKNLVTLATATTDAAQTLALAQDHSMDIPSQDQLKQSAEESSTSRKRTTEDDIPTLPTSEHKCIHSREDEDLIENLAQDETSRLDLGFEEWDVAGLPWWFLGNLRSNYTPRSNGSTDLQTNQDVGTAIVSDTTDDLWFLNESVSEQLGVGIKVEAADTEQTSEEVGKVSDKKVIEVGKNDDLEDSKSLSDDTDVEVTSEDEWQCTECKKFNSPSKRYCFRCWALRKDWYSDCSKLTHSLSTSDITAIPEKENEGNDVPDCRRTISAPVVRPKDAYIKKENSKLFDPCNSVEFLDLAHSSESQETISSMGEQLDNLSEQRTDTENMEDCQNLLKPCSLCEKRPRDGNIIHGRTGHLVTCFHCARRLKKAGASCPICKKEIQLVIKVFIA
Target sequence (Q00987 whole entry, looked up): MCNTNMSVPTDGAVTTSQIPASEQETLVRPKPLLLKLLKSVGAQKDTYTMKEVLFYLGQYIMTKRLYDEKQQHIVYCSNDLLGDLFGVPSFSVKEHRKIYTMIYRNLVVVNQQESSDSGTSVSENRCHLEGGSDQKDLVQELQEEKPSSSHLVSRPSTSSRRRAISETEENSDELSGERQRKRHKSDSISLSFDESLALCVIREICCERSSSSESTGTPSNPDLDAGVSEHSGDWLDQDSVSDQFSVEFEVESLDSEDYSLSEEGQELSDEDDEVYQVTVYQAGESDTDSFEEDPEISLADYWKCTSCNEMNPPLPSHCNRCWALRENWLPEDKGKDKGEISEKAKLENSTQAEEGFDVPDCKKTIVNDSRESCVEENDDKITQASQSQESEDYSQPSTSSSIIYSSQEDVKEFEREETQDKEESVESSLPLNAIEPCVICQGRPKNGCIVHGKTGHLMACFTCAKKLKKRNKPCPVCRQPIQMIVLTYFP
Large screens that a line does not name were inactive.

O=C(Nc1nc(-c2ccccn2)cs1)C12CC3CC(CC(O)(C3)C1)C2	SKKanGAS inh inconclusive
Cc1cc(C(=O)NNc2ccc(Cl)cc2)no1	CSC inhib 117.4
Nc1nc(=S)c2[nH]cnc2[nH]1	CSC inhib 91 (no result: Beta apoptosis, SKKanGAS inh)
O=C(COC(=O)c1c(F)cccc1F)c1ccc[nH]1	none
CCOc1ccc(-c2nnc3ccc(SC(C)C)nn23)cc1	SKKanGAS inh 57
O=C(Nc1nc2ccc(F)cc2s1)C1=COCCO1	none
COC(=O)N=Nc1c(O)[nH]c2ccc(Br)cc12	none
CC1CCCN(CCCNC(=O)c2cc3c(Cl)nc4ccccc4c3s2)C1 (stereo not given)	CSC inhib 85
COc1cc(C(=O)NC(=S)Nc2ccc3c(c2)OCO3)cc(OC)c1OC	none
CS(=O)(=O)c1ccc2nc(NC(=O)c3cccc(NS(=O)(=O)c4ccc(F)c(F)c4)c3)sc2c1	none
O=C(C1CC(=O)N(c2ccccc2)C1)N1CCN(c2ccccc2F)CC1 (stereo not given)	none
CC[C@]12c3[nH]c4ccc(OC)cc4c3CCN1C(=O)C(CC(=O)NCC13CC4CC(CC(C4)C1)C3)C[C@@H]2C(=O)N1CCN(C(=O)c2ccco2)CC1 (stereo not given in full)	none (no result: Beta apoptosis, CSC inhib, SKKanGAS inh)
O=C(Cc1cccs1)N1CCN(S(=O)(=O)c2cccc([N+](=O)[O-])c2)CC1	none
CCCOc1ccc(C2C(C(=O)c3cc4ccccc4o3)=C(O)C(=O)N2c2cc(C)on2)cc1 (stereo not given)	none
Cn1nc([N+](=O)[O-])nc1Sc1cccc2cccnc12	Beta apoptosis 94.2
CCOc1c(C)cc(S(=O)(=O)NCc2ccccn2)c(C)c1C	none
Cc1cc(Cl)ccc1NC(=O)CN(C)C1=NS(=O)(=O)c2ccccc21	none (no result: SKKanGAS inh)
COc1ccccc1/C=C/C(=O)NCC(=O)N/N=C/c1cc(Br)ccc1OC	none
COc1ccccc1N1CCN(C2CCCN(Cc3ccccc3OCCO)C2)CC1 (stereo not given)	none (no result: Beta apoptosis)
O=C(CN1CCN(c2cnn(-c3ccccc3)c(=O)c2Cl)CC1)NC1CCS(=O)(=O)C1 (stereo not given)	none (no result: Beta apoptosis, CSC inhib, SKKanGAS inh)
O=C(O)Cc1ccc(O)c(O)c1	none
CCn1c(=O)c(C(=O)NNC(=O)c2ccccc2Cl)c(O)c2ccccc21	SKKanGAS inh 58 (no result: CSC inhib)
COc1cc(N=Nc2ccc3ccccc3c2)ccc1O	CSC inhib 93
CN(C)C1=NC[C@H](Cc2ccccc2)N1CCCC1CCCCC1	Beta apoptosis 86.8 (no result: SKKanGAS inh)
C#Cc1ccc([C@H]2C=C(C(=O)Nc3ccccc3)O[C@@H](OCc3ccc(CO)cc3)C2)cc1	none
COc1ccc(CNC(=O)Cn2c(=O)n(CC(=O)N3CCCCC3)c(=O)c3sccc32)cc1	none
CC(=O)Nc1ccc(-c2csc(NC(=O)Cc3cccc(F)c3)n2)cc1	CSC inhib 90.4
COc1ccc(/C=C2\SC(=S)N(CCC(=O)N(CCO)c3ccccc3)C2=O)cc1OC	none
CC(=O)Nc1ccc(C2=CC(=O)C[C@H](c3ccc4c(c3)OCO4)C2)cc1	Beta apoptosis 91 (no result: SKKanGAS inh)
CN1CCN(Cc2c(O)ccc3occ(C(=O)c4ccccc4)c23)CC1	none
CCN(CC)C(=O)Cn1c(=O)n(CC(=O)N2CCCCC2)c(=O)c2sccc21	none
O=c1[nH]c(NNC(=S)NCc2ccccc2)nc2c1C1(CCCCC1)Cc1ccccc1-2	CSC inhib 106, SKKanGAS inh 101
CCCCCCCCCCCCCCCC(O)C(N)CO (stereo not given)	SKKanGAS inh 74.7 (no result: Beta apoptosis)
CC1CCCCN1C(=O)c1c([N+](=O)[O-])cnn1C (stereo not given)	none (no result: CSC inhib)
Clc1ccc(-c2cc(-c3nnc4n3CCCCC4)c3ccccc3n2)cc1	Beta apoptosis 100
O=C(Nc1nnc(-c2ccc(Cl)cc2)o1)Nc1ccccc1Cl	none
COc1cc(/C=N/NC(=O)c2nnn(-c3nonc3N)c2C(C)C)ccc1OCc1ccc(F)cc1	SKKanGAS inh 58
CCN(CC(=O)Nc1cc(Cl)ccc1C)C(=O)C1COc2ccccc2O1 (stereo not given)	none (no result: SKKanGAS inh)
Nc1nc(N)c2[nH]cnc2n1	none
CCOC(=O)Cc1cc(=O)n2[nH]cc(-c3cccc(Br)c3)c2n1	SKKanGAS inh 71
CCc1cc2c(=O)nc3n(c2s1)Cc1ccccc1/C3=C(/O)c1ccccc1Cl	Beta apoptosis 89.2 (no result: CSC inhib)
COc1cnc(-c2ccccn2)nc1Sc1ccc(C)cc1	Beta apoptosis 92, SKKanGAS inh 67
O=C(CSc1ncnc2nc[nH]c12)c1ccc(Cl)cc1	CSC inhib 102
Cc1ccccc1OC1C(=O)N(Cc2ccc3c(c2)OCO3)C1c1sccc1C (stereo not given)	Beta apoptosis 79.1
N#Cc1ccc(CSc2ccc(S(=O)(=O)N3CCCCCC3)cn2)cc1	none (no result: Beta apoptosis, CSC inhib, SKKanGAS inh)
Cc1ccc(Oc2nc(CN3CCOCC3)nc3sc4c(c23)CCC(C)C4)cc1 (stereo not given)	none
Cn1cnnc1SCC(=O)NNC(=O)c1ccc([N+](=O)[O-])cc1	none (no result: SKKanGAS inh)
CC(C)(C)Nc1nc(NN)nc(NC(C)(C)C)n1	SKKanGAS inh 87
COc1ccccc1N(Cc1ccccc1)S(=O)(=O)c1cccc(C(=O)Nc2cccc(C)n2)c1	none
CCC(=O)Nc1ccc(/C(C)=N\NC(=O)c2ccc(OC)cc2)cc1	none
COC(=O)COc1ccc(S(=O)(=O)Nc2ccc3c(c2)OCO3)cc1	none
CS(=O)(=O)c1ccc2nc(NC(=O)c3ccc(NS(=O)(=O)c4ccc(F)c(F)c4)cc3)sc2c1	SKKanGAS inh 85.0
O=[N+]([O-])c1cccc(-c2csc(Nc3ccccc3)n2)c1	CSC inhib 94 (no result: SKKanGAS inh)
Cc1ccc(C(c2nnnn2C(C)(C)C)N(Cc2ccco2)Cc2cccs2)cc1 (stereo not given)	none
CCn1c(C)nc2cc(C(=O)N/N=C/c3cccc(OC)c3O)ccc21	CSC inhib 109.0 (no result: Beta apoptosis)
COc1ccc(CNC(=O)c2ccc(Cl)c(S(=O)(=O)N3CCOCC3)c2)cc1OC	none (no result: SKKanGAS inh)
Cc1ccc(N(C(=O)CNC(=O)c2ccco2)C(C(=O)NC2CCCCC2)c2cccnc2)cc1 (stereo not given)	none
CN1C(=O)/C(=C/c2cccc(Cl)c2)Sc2ccc(C(=O)NCc3cccnc3)cc21	CSC inhib 96
Cc1ccc(C)c(C(=O)COC(=O)CN2C(=O)C3C4CCC(C4)C3C2=O)c1 (stereo not given)	none
COc1ccc(C(=O)NNC(=S)NC(=O)c2ccc(F)cc2)cc1Br	SKKanGAS inh 102.9
Nc1cccnc1Sc1cccc(Cl)c1	none (no result: CSC inhib)
CCCCCCCCCCCCOC(=O)C[N+](C)(C)C	SKKanGAS inh 113.1
Cc1cc(/C=C2\SC(=O)NC2=O)c(C)n1-c1ccc(N2CCOCC2)cc1	SKKanGAS inh 99.7
CC1=CC(C)(C)Nc2ccc(OS(=O)(=O)c3ccc(C)cc3)cc21	none
CC(=O)c1cccc(N=c2scc(-c3ccc(S(=O)(=O)N4CCOCC4)cc3)n2CCO)c1	Beta apoptosis 75

Bioassay records: PubChem, several laboratories
